Test results: ChEMBL document CHEMBL4699429, “Novel 1,3,4-thiadiazole compounds as potential MAO-A inhibitors - design, synthesis, biological evaluation and molecular modelling” (RSC Med Chem, 2020)

Key:
[1] = biological target: T1, Amine oxidase [flavin-containing] A (Homo sapiens, UniProt P21397); test: Inhibition of human recombinant MAO-A at 10 uM using tyramine as substrate preincubated with enzyme for 30 mins followed by incubation with substrate for 30 mins by Amplex Red reagent based fluorometric method relative to control; settings: 0.5 h, time 60 min
T1 sequence (P21397 whole entry): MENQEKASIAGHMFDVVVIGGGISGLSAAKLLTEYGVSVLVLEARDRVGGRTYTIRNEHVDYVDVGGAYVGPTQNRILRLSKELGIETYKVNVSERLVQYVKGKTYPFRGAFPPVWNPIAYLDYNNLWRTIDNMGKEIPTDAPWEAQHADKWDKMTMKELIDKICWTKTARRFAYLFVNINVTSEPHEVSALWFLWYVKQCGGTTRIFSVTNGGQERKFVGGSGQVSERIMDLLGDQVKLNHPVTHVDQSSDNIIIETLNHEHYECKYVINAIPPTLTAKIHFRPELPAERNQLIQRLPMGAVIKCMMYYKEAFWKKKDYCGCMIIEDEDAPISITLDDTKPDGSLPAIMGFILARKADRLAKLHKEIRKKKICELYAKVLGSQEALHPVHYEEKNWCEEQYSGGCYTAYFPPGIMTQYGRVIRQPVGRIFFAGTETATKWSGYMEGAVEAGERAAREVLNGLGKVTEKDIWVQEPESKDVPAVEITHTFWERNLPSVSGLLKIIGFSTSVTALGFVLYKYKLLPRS
How it was run: (§1)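 Recombinant hMAO-A at 0.5 U/mL in phosphate buffer. Inhibitors are dissolved in 2% DMSO and preincubated with enzyme at 37 °C for 30 min. The working solution is then added: horseradish peroxidase, Amplex (Ampliflu) red and tyramine. Fluorescence (Ex/Em 535/587 nm) is read at 5-min intervals over 30 min at 37 °C. Controls use 2% DMSO. Background without enzyme is subtracted. Peroxidase interference is checked with H2O2.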

[2] = biological target: T2, Amine oxidase [flavin-containing] B (Homo sapiens, UniProt P27338); test: Inhibition of human recombinant MAO-B at 100 uM using tyramine as substrate preincubated with enzyme for 30 mins followed by incubation with substrate for 30 mins by Amplex Red reagent based fluorometric method relative to control; settings: 0.5 h, read-out: INH
T2 sequence (P27338 whole entry): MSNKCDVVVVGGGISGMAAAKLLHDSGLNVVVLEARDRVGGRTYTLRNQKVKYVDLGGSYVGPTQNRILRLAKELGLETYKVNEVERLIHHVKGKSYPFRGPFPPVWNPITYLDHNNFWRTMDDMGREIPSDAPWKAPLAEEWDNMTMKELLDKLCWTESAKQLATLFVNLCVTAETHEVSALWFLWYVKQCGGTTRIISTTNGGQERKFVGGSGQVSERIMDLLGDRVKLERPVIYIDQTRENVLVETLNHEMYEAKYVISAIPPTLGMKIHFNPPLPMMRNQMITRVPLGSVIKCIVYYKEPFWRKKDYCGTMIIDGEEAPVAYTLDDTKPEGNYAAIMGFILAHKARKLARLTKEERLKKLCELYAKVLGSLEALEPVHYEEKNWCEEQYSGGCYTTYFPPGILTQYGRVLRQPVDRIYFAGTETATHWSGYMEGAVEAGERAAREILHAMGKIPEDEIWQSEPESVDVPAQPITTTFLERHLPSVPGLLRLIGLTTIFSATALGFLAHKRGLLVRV

[3] = biological target: T1, Amine oxidase [flavin-containing] A; test: Inhibition of human recombinant MAO-A at 1 uM using tyramine as substrate preincubated with enzyme for 30 mins followed by incubation with substrate for 30 mins by Amplex Red reagent based fluorometric method relative to control; settings: 0.5 h, time 60 min; how it was run: as §1
[4] = biological target: T1, Amine oxidase [flavin-containing] A; test: Inhibition of human recombinant MAO-A at 0.1 uM using tyramine as substrate preincubated with enzyme for 30 mins followed by incubation with substrate for 30 mins by Amplex Red reagent based fluorometric method relative to control; settings: 0.5 h, time 60 min; how it was run: as §1
[5] = biological target: T1, Amine oxidase [flavin-containing] A; test: Inhibition of human recombinant MAO-A at 1 mM using tyramine as substrate preincubated with enzyme for 30 mins followed by incubation with substrate for 30 mins by Amplex Red reagent based fluorometric method relative to control; settings: 0.5 h, time 60 min; how it was run: as §1
[6] = biological target: T1, Amine oxidase [flavin-containing] A; test: Inhibition of human recombinant MAO-A at 100 uM using tyramine as substrate preincubated with enzyme for 30 mins followed by incubation with substrate for 30 mins by Amplex Red reagent based fluorometric method relative to control; settings: 0.5 h, time 60 min; how it was run: as §1
[7] = biological target: T1, Amine oxidase [flavin-containing] A; test: Inhibition of human recombinant MAO-A using tyramine as substrate preincubated with enzyme for 30 mins followed by incubation with substrate for 30 mins by Amplex Red reagent based fluorometric method
How it was run: as §1, with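 “tyramine.” for “tyramine. Fluorescence (Ex/Em 535/587 nm) is read at 5-min intervals over 30 min at 37 °C.”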

[8] = biological target: T2, Amine oxidase [flavin-containing] B; test: Inhibition of human recombinant MAO-B at 1 mM using tyramine as substrate preincubated with enzyme for 30 mins followed by incubation with substrate for 30 mins by Amplex Red reagent based fluorometric method relative to control; settings: 0.5 h, read-out: INH
[9] = biological target: T1, Amine oxidase [flavin-containing] A; test: Inhibition of human recombinant MAO-A at 0.01 uM using tyramine as substrate preincubated with enzyme for 30 mins followed by incubation with substrate for 30 mins by Amplex Red reagent based fluorometric method relative to control; settings: 0.5 h, time 60 min; how it was run: as §1
[10] = biological target: T1, Amine oxidase [flavin-containing] A; test: Inhibition of human recombinant MAO-A at 0.1 nM using tyramine as substrate preincubated with enzyme for 30 mins followed by incubation with substrate for 30 mins by Amplex Red reagent based fluorometric method relative to control; settings: 0.5 h, time 60 min; how it was run: as §1
[11] = biological target: T1, Amine oxidase [flavin-containing] A; test: Inhibition of human recombinant MAO-A at 1 nM using tyramine as substrate preincubated with enzyme for 30 mins followed by incubation with substrate for 30 mins by Amplex Red reagent based fluorometric method relative to control; settings: 0.5 h, time 60 min; how it was run: as §1
[12] = biological target: T1, Amine oxidase [flavin-containing] A; test: Inhibition of human recombinant MAO-A at 0.01 nM using tyramine as substrate preincubated with enzyme for 30 mins followed by incubation with substrate for 30 mins by Amplex Red reagent based fluorometric method relative to control; settings: 0.5 h, time 60 min; how it was run: as §1
[13] = biological target: T1, Amine oxidase [flavin-containing] A; test: Inhibition of human recombinant MAO-A assessed as enzyme residual activity using tyramine as substrate at 4XIC50 incubated with enzyme for 15 mins followed by substrate addition by Amplex Red reagent based fluorometric method relative to control; settings: 0.25 h
How it was run: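 Recombinant hMAO-A (1 U mL⁻¹) preincubated with inhibitor for 15 min at 37 °C in 0.05 M potassium phosphate, pH 7.4, with 5% sucrose and 1% DMSO. The mixture was dialysed 24 h at 4 °C (12 000 Da cut-off) against 100 mM potassium phosphate, pH 7.4, 5% sucrose, with two buffer changes. Residual activity was then measured in triplicate and reported as mean ± SEM.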

[14] = biological target: T1, Amine oxidase [flavin-containing] A; test: Competitive inhibition of human recombinant MAO-A using tyramine as substrate preincubated with enzyme for 30 mins followed by substrate addition and measured for 30 mins by Lineweaver-burk plot analysis

Row | inhibition at 10 µM [1] | inhibition at 100 µM [2] | inhibition at 1 µM [3] | inhibition at 0.1 µM [4] | inhibition at 1000 µM [5] | inhibition at 100 µM [6] | IC50 [7] | inhibition at 1000 µM [8] | inhibition at 0.01 µM [9] | inhibition at 0.0001 µM [10] | inhibition at 0.001 µM [11] | inhibition at 10 pM [12] | Ki [14] | Compound | Activity [13]
1 | 86.1% | 28.5% | 46% | 43% | 92.5% | 89.1% | 1070 nM | 36% | 23.9% | 10.8% | 13.6% | 6.87% |  | CC(C)Nc1nnc(SCC(=O)N(Cc2cccc([N+](=O)[O-])c2)c2ccc(F)cc2)s1 | 
2 | 72.6% | 24.2% | 43.2% | 31.8% | 93.5% | 84.3% | 1790 nM | 36% | 25.5% | 12.6% | 17.3% | 6.36% |  | CC(C)CNc1nnc(SCC(=O)N(Cc2cccc([N+](=O)[O-])c2)c2ccc(F)cc2)s1 | 
3 | 78.3% | 26.8% | 62.3% | 45.1% | 95% | 91.1% | 241 nM | 42.7% | 25.1% | 12% | 20.5% | 8.5% |  | CCCNc1nnc(SCC(=O)N(Cc2cccc([N+](=O)[O-])c2)c2ccc(F)cc2)s1 | 
4 | 80.6% | 25.7% | 72.7% | 61.1% | 94.1% | 91.5% | 60 nM | 38.6% | 34.7% | 20.1% | 26.9% | 13.5% | 33 nM | COCCNc1nnc(SCC(=O)N(Cc2cccc([N+](=O)[O-])c2)c2ccc(F)cc2)s1 | 25.956%
5 | 74.1% | 22.4% | 61.9% | 42.1% | 93.6% | 89.5% | 336 nM | 41.3% | 30.3% | 14.2% | 21% | 10.3% |  | CCNc1nnc(SCC(=O)N(Cc2cccc([N+](=O)[O-])c2)c2ccc(F)cc2)s1 | 
6 | 76% | 34.3% | 47.3% | 33.6% | 90.5% | 82.3% | 1170 nM | 40.6% | 30% | 11.1% | 19.7% | 6.94% |  | CCCCNc1nnc(SCC(=O)N(Cc2cccc([N+](=O)[O-])c2)c2ccc(F)cc2)s1 | 
7 |  | 26.5% |  |  | 87.6% | 42.7% |  | 37.9% |  |  |  |  |  | Cc1ccc(Nc2nnc(SCC(=O)N(Cc3cccc([N+](=O)[O-])c3)c3ccc(F)cc3)s2)cc1 | 
8 | 75.2% | 29.2% | 56.5% | 43.2% | 92% | 86.4% | 502 nM | 38.1% | 32.7% | 13.5% | 20.5% | 10.2% |  | C=CCNc1nnc(SCC(=O)N(Cc2cccc([N+](=O)[O-])c2)c2ccc(F)cc2)s1 | 
9 |  | 20.7% |  |  | 89.5% | 41.4% |  | 43.1% |  |  |  |  |  | O=C(CSc1nnc(Nc2ccccc2)s1)N(Cc1cccc([N+](=O)[O-])c1)c1ccc(F)cc1 | 

Row | Compound | inhibition at 10 µM [1] | inhibition at 100 µM [2] | inhibition at 1 µM [3] | inhibition at 0.1 µM [4] | inhibition at 1000 µM [5] | inhibition at 100 µM [6] | IC50 [7] | inhibition at 1000 µM [8] | inhibition at 0.01 µM [9] | inhibition at 0.0001 µM [10] | inhibition at 0.001 µM [11] | inhibition at 10 pM [12] | Ki [14] | Activity [13]
10 | C#CCN(C)CCCOc1ccc(Cl)cc1Cl [CLORGILINE] | 88.5% |  | 79.1% | 63.9% | 96.4% | 92.1% |  |  | 35.3% | 17% | 21.7% | 11.3% |  | 88.315%
11 | O=C(NCCN1CCOCC1)c1ccc(Cl)cc1 [MOCLOBEMIDE] | 62.4% |  | 35.8% | 24.5% | 95.3% | 83.1% |  |  | 19.6% | 12.8% | 15.4% | 7.25% |  | 31.253%
